Measured values published in ChEMBL document CHEMBL1781935, “Amberlite-IRA-402 (OH) ion exchange resin mediated synthesis of indolizines, pyrrolo [1,2-a] quinolines and isoquinolines: antibacterial and antifungal evaluation of the products” (2011).
≈ marks a conversion by molar mass, not a printed value. Calls of active or inactive are those of the source. The calls are words filed in the database; no cut-off is given here.

Tests used:
[1] = system: Escherichia coli; assay: Antibacterial activity against Escherichia coli ATCC 25938; format: functional
Procedure, shortened: (§1)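 MIC by broth and agar dilution. Broth: 0.1 ml suspension (2 × 10^6 cfu/ml) in Mueller-Hinton broth with test drug at 1–1000 µg/ml, 37 °C overnight. Agar: serial drug dilutions in Mueller-Hinton agar, spot-inoculated with 2 × 10^6 cfu/spot, 37 °C for 24 h. MIC was the lowest concentration with no visible growth. Antibiotic controls were included.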

[2] = system: Klebsiella pneumoniae; assay: Antibacterial activity against Klebsiella pneumoniae isolate J/1/4; format: functional; procedure, shortened: as §1
[3] = system: Staphylococcus aureus; assay: Antibacterial activity against Staphylococcus aureus ATCC 25923; format: functional; procedure, shortened: as §1
[4] = system: Pseudomonas aeruginosa; assay: Antibacterial activity against Pseudomonas aeruginosa ATCC 27853; format: functional; procedure, shortened: as §1
[5] = system: Vibrio cholerae; assay: Antibacterial activity against Vibrio cholerae isolate 7201; format: functional
[6] = system: Bacillus subtilis; assay: Antibacterial activity against Bacillus subtilis UC564; format: functional; procedure, shortened: as §1
[7] = system: Shigella dysenteriae; assay: Antibacterial activity against Shigella dysenteriae isolate 3; format: functional
[8] = system: Enterococcus faecalis; assay: Antibacterial activity against Streptococcus faecalis isolate 29212; format: functional; procedure, shortened: as §1
[9] = system: Shigella flexneri; assay: Antibacterial activity against Shigella flexneri DN13; format: functional; procedure, shortened: as §1
[10] = system: Salmonella typhi; assay: Antibacterial activity against Salmonella typhi DIRW; format: functional, Salmonella enterica subsp. enterica serovar Typhi; conditions: Salmonella enterica
[11] = system: Vibrio parahaemolyticus; assay: Antibacterial activity against Vibrio parahaemolyticus isolate 72016; format: functional; procedure, shortened: as §1
[12] = system: Micrococcus luteus; assay: Antibacterial activity against Micrococcus luteus AGD1; format: functional; procedure, shortened: as §1
[13] = system: Salmonella typhimurium; assay: Antibacterial activity against Salmonella Typhimurium isolate 11; format: functional, Salmonella enterica subsp. enterica serovar Typhimurium; conditions: Salmonella enterica; procedure, shortened: as §1
[14] = system: Vibrio cholerae; assay: Antibacterial activity against Vibrio cholerae isolate 7201 at 10 to 80 ug/ml after overnight incubation by broth dilution method; format: functional, organism-based
[15] = system: Shigella dysenteriae; assay: Antibacterial activity against Shigella dysenteriae isolate 3 at 10 to 80 ug/ml after overnight incubation by broth dilution method; format: functional, organism-based
[16] = system: Escherichia coli; assay: Antibacterial activity against Escherichia coli ATCC 25938 at 10 to 80 ug/ml after overnight incubation by broth dilution method; format: functional, organism-based
Procedure, shortened: (§2)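 Bactericidal testing with double-fold drug dilutions in Mueller-Hinton broth. Tubes inoculated with 1 ml suspension (2 × 10^6 cfu/ml) and shaken at 200 rpm at 37 °C for 24 h. Drug was added at mid-logarithmic growth. Viable colony counts were taken from 1.0 ml aliquots plated on nutrient agar.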

[17] = system: Pseudomonas aeruginosa; assay: Antibacterial activity against Pseudomonas aeruginosa ATCC 27853 at 10 to 80 ug/ml after overnight incubation by broth dilution method; format: functional, organism-based; procedure, shortened: as §2
[18] = system: Escherichia coli; assay: Antibacterial activity against Escherichia coli ATCC 25938 at 1 to 1000 ug/ml after overnight incubation by disc diffusion method; format: functional
Procedure, shortened: (§3)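 Disc diffusion on Mueller-Hinton agar. Plates seeded with 0.1 ml bacterial suspension (2 × 10^6 cfu/ml). Sterile 6 mm paper discs were impregnated with compound solutions at 1–1000 µg/ml and incubated at 37 °C overnight. Read-out was the diameter of the clear inhibition zone. Stocks were 1 mg/ml in 4% Tween 80 or 4% propylene glycol.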

[19] = system: Klebsiella pneumoniae; assay: Antibacterial activity against Klebsiella pneumoniae isolate J/1/4 at 1 to 1000 ug/ml after overnight incubation by disc diffusion method; format: functional; procedure, shortened: as §3
[20] = system: Staphylococcus aureus; assay: Antibacterial activity against Staphylococcus aureus ATCC 25923 at 1 to 1000 ug/ml after overnight incubation by disc diffusion method; format: functional; procedure, shortened: as §3
[21] = system: Pseudomonas aeruginosa; assay: Antibacterial activity against Pseudomonas aeruginosa ATCC 27853 at 1 to 1000 ug/ml after overnight incubation by disc diffusion method; format: functional; procedure, shortened: as §3
[22] = system: Vibrio cholerae; assay: Antibacterial activity against Vibrio cholerae isolate 7201 at 1 to 1000 ug/ml after overnight incubation by disc diffusion method; format: functional
[23] = system: Vibrio cholerae; assay: Antibacterial activity against Vibrio cholerae isolate 720 at 1 to 1000 ug/ml after overnight incubation by disc diffusion method; format: functional
[24] = system: Bacillus subtilis; assay: Antibacterial activity against Bacillus subtilis UC564 at 1 to 1000 ug/ml after overnight incubation by disc diffusion method; format: functional; procedure, shortened: as §3
[25] = system: Shigella dysenteriae; assay: Antibacterial activity against Shigella dysenteriae isolate 3 at 1 to 1000 ug/ml after overnight incubation by disc diffusion method; format: functional
[26] = system: Enterococcus faecalis; assay: Antibacterial activity against Enterococcus faecalis isolate 29212 at 1 to 1000 ug/ml after overnight incubation by disc diffusion method; format: functional; procedure, shortened: as §3
[27] = system: Shigella flexneri; assay: Antibacterial activity against Shigella flexneri DN13 at 1 to 1000 ug/ml after overnight incubation by disc diffusion method; format: functional; procedure, shortened: as §3
[28] = system: Salmonella typhi; assay: Antibacterial activity against Salmonella typhi DIRW at 1 to 1000 ug/ml after overnight incubation by disc diffusion method; format: functional; conditions: Salmonella enterica subsp. enterica serovar Typhi
[29] = system: Vibrio parahaemolyticus; assay: Antibacterial activity against Vibrio parahaemolyticus isolate 72016 at 1 to 1000 ug/ml after overnight incubation by disc diffusion method; format: functional; procedure, shortened: as §3
[30] = system: Micrococcus luteus; assay: Antibacterial activity against Micrococcus luteus AGD1 at 1 to 1000 ug/ml after overnight incubation by disc diffusion method; format: functional; procedure, shortened: as §3
[31] = system: Salmonella typhimurium; assay: Antibacterial activity against Salmonella Typhimurium isolate 11 at 1 to 1000 ug/ml after overnight incubation by disc diffusion method; format: functional, organism-based; conditions: Salmonella enterica subsp. enterica serovar Typhimurium; procedure, shortened: as §3
[32] = system: Staphylococcus aureus; assay: Antibacterial activity against Staphylococcus aureus ATCC 25923 at 10 to 80 ug/ml after overnight incubation by broth dilution method; format: functional, organism-based; procedure, shortened: as §2
[33] = system: Bacillus subtilis; assay: Antibacterial activity against Bacillus subtilis UC564 at 10 to 80 ug/ml after overnight incubation by broth dilution method; format: functional, organism-based; procedure, shortened: as §2

Compound | MIC [1] | MIC [2] | MIC [3] | MIC [4] | MIC [5] | MIC [6] | MIC [7] | MIC [8] | MIC [9] | MIC [10] | MIC [11] | MIC [12] | MIC [13] | further results
COC(=O)c1c(C(=O)OC)c2ccccn2c1C(=O)c1ccccc1 | > 500 µg/mL | > 500 µg/mL | > 500 µg/mL | 500 µg/mL (≈ 1480 µM) | > 500 µg/mL | > 500 µg/mL | > 500 µg/mL | > 500 µg/mL | > 500 µg/mL | > 500 µg/mL | > 500 µg/mL | > 500 µg/mL | > 500 µg/mL | 
CCOC(=O)c1c(C(=O)OCC)c2ccc3ccccc3n2c1C(=O)c1ccccc1 | > 500 µg/mL | 256 µg/mL (≈ 616 µM) | 64 µg/mL (≈ 154 µM) | 32 µg/mL (≈ 77 µM) | 128 µg/mL (≈ 308 µM) | 16 µg/mL (≈ 38.5 µM) | 32 µg/mL (≈ 77 µM) | 500 µg/mL (≈ 1200 µM) | > 500 µg/mL | 500 µg/mL (≈ 1200 µM) | 64 µg/mL (≈ 154 µM) | 500 µg/mL (≈ 1200 µM) | > 500 µg/mL | Activity [14]: Active; Activity [15]: Active; Activity [16]: Active; Activity [17]: Active; diameter of the inhibition zone (DIZ) [18]: 8.1 mm; diameter of the inhibition zone (DIZ) [19]: 8.6 mm; diameter of the inhibition zone (DIZ) [20]: 10.2 mm; diameter of the inhibition zone (DIZ) [21]: 9.7 mm; diameter of the inhibition zone (DIZ) [22]: 7.7 mm; diameter of the inhibition zone (DIZ) [23]: 7.7 mm; diameter of the inhibition zone (DIZ) [24]: 10 mm; diameter of the inhibition zone (DIZ) [25]: 11.1 mm; diameter of the inhibition zone (DIZ) [26]: inactive; diameter of the inhibition zone (DIZ) [27]: inactive; diameter of the inhibition zone (DIZ) [28]: inactive; diameter of the inhibition zone (DIZ) [29]: 9.3 mm; diameter of the inhibition zone (DIZ) [30]: inactive; diameter of the inhibition zone (DIZ) [31]: inactive; Activity [32]: Active; Activity [33]: Active
CCOC(=O)c1c(C(=O)OCC)c2ccccn2c1C(=O)c1ccccc1 | > 500 µg/mL | > 500 µg/mL | > 500 µg/mL | > 500 µg/mL | > 500 µg/mL | > 500 µg/mL | > 500 µg/mL | > 500 µg/mL | > 500 µg/mL | > 500 µg/mL | > 500 µg/mL | > 500 µg/mL | > 500 µg/mL | 
